Published values from different studies.
Read-out: cell growth or viability

CC(C)(C)c1cnc(CSc2cnc(NC(=O)C3CCN(C(=O)CCCCCCCN4Cc5cc6c(cc5C4)C(=O)N(C4CCC(=O)NC4=O)C6=O)CC3)s2)o1 (stereo not shown)
IC50 (MES-SA; MTT): 0.0853 µM

C[C@H](Nc1ccc2c(c1)OCCn1cc(N3C(=O)OC[C@H]3C(F)F)nc1-2)C(N)=O
EC50 (NCI-H1563; ATP luminescence; 5 days): 0.149 µM

CO[C@H]1[C@H](O[C@H]([C@H]2O[C@@H](n3ccc(=O)[nH]c3=O)[C@H](O)[C@@H]2O)[C@H](NCCCNC(=O)[C@@H](NC(=O)[C@@H](NC(=O)N[C@H](C(=O)O)C(C)C)[C@@H]2CCN=C(N)N2)[C@@H](O)C(C)C)C(=O)O)O[C@H](CN)[C@H]1O
IC50 (BT-474; WST-1): > 35 µM

COc1cc([C@@H]2c3cc4c(cc3[C@@H](O[C@@H]3O[C@@H]5CO[C@@H](C)O[C@H]5[C@H](O)[C@H]3O)[C@H]3COC(=O)[C@H]23)OCO4)cc(OC)c1O
IC50 (SK-HEP1; SRB; 72 h): 2.7 µM

CONC(=O)c1cccc2c1cc(C)n2-c1nc2c(c(NCc3ccccc3)n1)CCCN2
IC50 (MOLM16; 72 h): 0.4 µM

CO[C@H]1[C@H](O[C@H]([C@H]2O[C@@H](n3ccc(=O)[nH]c3=O)[C@H](O)[C@@H]2O)[C@H](NCCCNC(=O)[C@@H](NC(=O)[C@@H](NC(=O)N[C@H](C(=O)O)C(C)C)[C@@H]2CCN=C(N)N2)[C@@H](OC(=O)CCCCCCCCCCCCN(O)C(=N)N)C(C)C)C(=O)O)O[C@H](CN)[C@H]1O
IC50 (BT-474; WST-1): 0.85 µM

Cc1nc(NC(=O)N2CCC[C@H]2C(N)=O)sc1-c1ccnc(C(C)(C)C(F)(F)F)c1
EC50 (NCI-H1563; ATP luminescence; 5 days): 7.42 µM

NC(=O)C1CN(C(=O)CCl)c2ccccc2O1 (stereo not shown)
IC50 (BT-474; fluorescence; 5 days): 17.5 µM

COC(=O)c1cc(C(C)=NNc2nc(-c3ccc(C)cc3)cs2)ccc1O
IC50 (human Skin fibroblast; MTT; 96 h): 10.2 µM

COc1cccc2c1C(=O)c1c(O)c3c(c(O)c1C2=O)C[C@@](O)(C(=O)CO)C[C@@H]3O[C@H]1C[C@H](N)[C@H](O)[C@H](C)O1
IC50 (human Skin fibroblast; MTT; 24 h): > 100 µM

CCc1oc2cc(S(=O)(=O)Nc3ccc(S(=O)(=O)Nc4nccs4)cc3)ccc2c1C(=O)c1cc(Br)c(O)c(Br)c1
IC50 (human Skin fibroblast; MTT; 96 h): 146 µM

C[C@H]1[C@H](C)CC[C@]2(C(=O)O)CC[C@]3(C)C(=CC[C@@H]4[C@@]5(C)CC[C@H](O)C(C)(C)[C@@H]5CC[C@]43C)[C@H]12
IC50 (human Skin fibroblast; MTT; 24 h): 32.3 µM

Cc1cc2c(C(=O)O)cccc2n1-c1nc2c(c(NCc3ccccc3)n1)CCCN2
IC50 (MOLM16; 72 h): 0.7 µM
